Assay results of several laboratories.
Lines come from different studies, so protocols differ.
Target: MAP/microtubule affinity-regulating kinase 3 (MARK3, Homo sapiens, UniProt P27448)

| SMILES | test | setting | endpoint | value |
| --- | --- | --- | --- | --- |
| COc1cc2ncnc(Nc3ccc(Oc4ccccc4)c(C)c3C)c2cc1OC | enzyme activity, inhibitor | 1 µM | inhibition | -4% |
| O=C1Nc2ccc(Cl)cc2C1=Cc1cc(Cl)c(O)c(Cl)c1 | cell-free assay | 0.5 µM | remaining signal | 81.1% |
| O=C(Nc1cccc(Nc2ncc(Br)c(NCCc3cnc[nH]3)n2)c1)N1CCCC1 | enzyme activity, inhibitor, radiometric | 1 µM | remaining activity | -1% |
| Nc1ncnc2occ(-c3ccc(NC(=O)Nc4cc(C(F)(F)F)ccc4F)cc3)c12 | cell-free assay, inhibitor | 20 µM | remaining signal | 15% |
| CN(C)C(=O)Cn1cc(-c2nc(C3(c4ccc(-c5cnc(N)nc5)cc4)CC3)no2)cn1 | cell-free assay, competition with immobilised ligand | 1 µM | remaining binding | 100% |
| CN1CC(Oc2cnc(C#N)cc2-c2ccn3nc(NC(=O)C4CC4)cc3c2)C1 | enzyme activity, inhibitor | 1 µM | inhibition | 17% |
| CC/C(=N\NC(=O)NCc1cccc(O)c1)c1ccc(O)c(C)c1O | enzyme activity, inhibitor | 0.1 µM | inhibition | -16.8% |
| FC(F)(F)Oc1cccc(-c2cnc3ccc(-c4ccncc4)nn23)c1 | enzyme activity, inhibitor, radiometric | 5 µM | activity vs control | 95% |
| NS(=O)(=O)c1ccc(CNc2nc(Nc3cccc(NC(=O)N4CCCC4)c3)ncc2Br)cc1 | enzyme activity, inhibitor, radiometric | 1 µM | remaining activity | 63% |
| CSc1cccnc1N1CCN(Cc2nc3ccccc3[nH]2)CC1 | cell-free assay, competition with immobilised ligand | 1 µM | remaining binding | 98% |
| O=C(NCCCNc1nc(Nc2cccc(NC(=O)N3CCCC3)c2)ncc1C1CC1)C1CCC1 | enzyme activity, inhibitor, radiometric | 1 µM | remaining activity | 0% |
| CS(=O)(=O)Nc1cccc(-c2csc(NC(=O)CSc3nc4nccnc4c(=O)n3CCc3ccccc3)n2)c1 | enzyme activity, inhibitor | 10 µM | inhibition | 1% |
| CCN(CC)CCNC(=O)c1c(C)[nH]c(/C=C2\C(=O)Nc3ccc(F)cc32)c1C | cell-free assay | 0.5 µM | remaining signal | 30.4% |
| C[C@@H]1CN(c2cc(-c3n[nH]c4ccc(OC5(C)CC5)cc34)ncn2)C[C@H](C)O1 | cell-free assay, competition with immobilised ligand | 0.1 µM | remaining binding | 73% |
| CS(=O)(=O)CCNCc1ccc(-c2ccc3ncnc(Nc4ccc(OCc5cccc(F)c5)c(Cl)c4)c3c2)o1 | cell-free assay | 0.5 µM | remaining signal | 95.9% |
| C[C@H](NC(=O)c1cnc2n1[C@](C)(Cc1ccc(C#N)cc1)C(=O)N2c1cc(Cl)c(F)c(Cl)c1)C(=O)NC1(c2ccccn2)CC1 | cell-free assay, competition with immobilised ligand | 1 µM | remaining binding | 92% |
| NS(=O)(=O)c1ccc(CNc2ccnc(Nc3cccc(CN4CCOCC4)c3)n2)cc1 | enzyme activity, inhibitor, radiometric | 1 µM | remaining activity | 113% |
| CC(=O)N1CCC(c2ccc(C(=O)NC(=N)N)cc2C(F)(F)F)CC1 | cell-free assay, competition with immobilised ligand | 1 µM | remaining binding | 88% |
| O=C(NCCCNc1ccnc(Nc2cccc(NC(=O)N3CCCC3)c2)n1)C1CCC1 | enzyme activity, inhibitor, radiometric | 1 µM | remaining activity | 92% |
| Nc1c(C(=O)NCc2ccc(C(=O)NCCCC3CCCCC3)cc2)cnn1-c1ccccc1 | cell-free assay, competition with immobilised ligand | 0.1 µM | remaining binding | 78% |
| COc1cc(Nc2cnc(C#N)c(O[C@H](C)CN(C)C)n2)ncc1-c1cnn(C)c1 | enzyme activity, inhibitor, radiometric | 10 µM | remaining activity | 69% |
| CN(c1ncccc1CNc1nc(Nc2ccc3c(c2)CC(=O)N3)ncc1C(F)(F)F)S(C)(=O)=O | enzyme activity, inhibitor | 1 µM | inhibition | 83.5% |
| CCOC(=O)c1cc2cc(-c3cc(C(=O)NCc4ccc(C(=O)O)cc4)nn3C)ccc2[nH]1 | cell-free assay, competition with immobilised ligand | 0.1 µM | remaining binding | 93% |
| CCCCNc1ncc2c(-c3ccc(F)cc3)nn(C[C@H]3CC[C@H](N)CC3)c2n1 | target engagement in cells, inhibitor, chemoproteomics | 20 mM | inhibition | 33.9% |
| Cc1nn(CC(F)(F)F)cc1Nc1ncc(Br)c(NCCc2cnc[nH]2)n1 | enzyme activity, inhibitor, radiometric | 1 µM | remaining activity | 68% |
| c1ccc(CNc2nc(N3CCOc4ccccc43)nc3c2CCCC3)cc1 | target engagement in cells, inhibitor, chemoproteomics | 20 mM | inhibition | 3% |
| Cc1nn(CC(F)(F)F)cc1Nc1ncc(C2CC2)c(NCc2ccc(S(N)(=O)=O)cc2)n1 | enzyme activity, inhibitor, radiometric | 1 µM | remaining activity | 111% |
| O=C1NC(=O)c2cc(Nc3ccc(F)cc3)c(Nc3ccc(F)cc3)cc21 | cell-free assay | 0.5 µM | remaining signal | 90.8% |
| Cc1cc(C)c(-n2ccn3nc(-c4cccnc4)cc23)cc1NC(=O)c1cc(C#N)cc(S(F)(F)(F)(F)F)c1 | cell-free assay, competition with immobilised ligand | 0.1 µM | remaining binding | 85.1% |
| CN1CCc2cc(Nc3ncc(C4CC4)c(NCCCNC(=O)C4CCC4)n3)ccc2C1 | enzyme activity, inhibitor, radiometric | 1 µM | remaining activity | -4% |
